AI-2 QS modul – Vibrio harveyi AI-2 quorum sensing modulators, primary screen, JMH597 strain, luminescence/OD600 ratio; 300,000 compounds, 0.4% hits; Vibrio harveyi JMH597 AI-2 luminescence/OD600 ratio, 9 h; stronger effect = lower value; strain lacks LuxN and CqsS sensors; 0 = neutral-control median; activity change, % at 7.5 µM; in the data active = activity change below about -75%, passing the limit was not always enough; inconclusive = no clear call, values can overlap the other calls;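 note: luminescence divided by OD600 gain over 9 h not by final OD600 alone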
PolyA inhibitor – polyadenylation inhibitors in yeast reporter cells, primary screen, luminescence, S. cerevisiae | S. cerevisiae SKY197-pL101 polyadenylation reporter, beta-gal luminescence; efflux-impaired pdr1/pdr3 knockout yeast; score 100 = 6 SD above DMSO | activity score, % at 12 µM | 300,000 compounds, 0.02% hits;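 active = lowest replicate activity score at least 50, where 100 means six control SD above control mean; inconclusive = lowest score under 50 but half or more replicates reach 50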;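 note: yeast exposed to compound for 9 h at 30 °C; higher score means more reporter readthrough which indicates perturbed polyadenylation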
HDAC3 inhib – HDAC3 deacetylase inhibitors, primary screen, biochemical, fluorescence, cell-free homogeneous; Histone deacetylase 3 (Homo sapiens), O15379; recombinant HDAC3, fluorogenic peptide/trypsin coupled; inhibition, % at 8.3 µM; 320,000 compounds, 0.15% hits; in the data active = inhibition above about 26%, passing the limit was not always enough; inconclusive = no clear call, values can overlap the other calls
Target sequence (O15379 whole entry, looked up): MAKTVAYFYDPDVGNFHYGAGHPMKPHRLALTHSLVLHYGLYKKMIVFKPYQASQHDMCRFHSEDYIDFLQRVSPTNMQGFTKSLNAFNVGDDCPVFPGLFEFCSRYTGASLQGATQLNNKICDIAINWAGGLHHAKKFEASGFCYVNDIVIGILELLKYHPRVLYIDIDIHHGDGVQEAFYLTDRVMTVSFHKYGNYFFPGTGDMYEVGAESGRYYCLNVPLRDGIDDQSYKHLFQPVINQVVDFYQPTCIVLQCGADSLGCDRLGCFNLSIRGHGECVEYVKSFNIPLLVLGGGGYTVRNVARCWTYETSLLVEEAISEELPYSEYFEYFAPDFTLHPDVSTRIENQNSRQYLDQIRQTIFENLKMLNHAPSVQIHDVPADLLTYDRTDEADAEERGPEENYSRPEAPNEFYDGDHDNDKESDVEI
T cruzi repl – inhibitors of intracellular T. cruzi growth, primary screen, luminescence, NIH3T3 host cells; AID 1885, 2009; T. cruzi beta-gal in NIH3T3, 90 h; 300,000 compounds, 1.4% hits; inhibition, % (concentration not given with the values);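 active = mean inhibition across valid replicates above about 55%, limit read from the data; inconclusive = mean below that limit but half or more replicates reach it; inactive = mean below it, under half of replicates reach it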;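 note: signal also drops with host cell toxicity which is not excluded here; 0% = plate median of DMSO wells and 100% = zero luminescence signal; higher percent means less beta-gal luminescence so fewer parasites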
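compound dosing = single 50 nL compound addition per well in DMSO | material = NIH/3T3 host cells with β-galactosidase reporter T. cruzi | input = 5,000 host fibroblasts per well | timing = ≥90 h infection period, 3 h prior cell attachment | read-out basis = percent inhibition of parasite-derived β-gal signal | detection = GalScreen β-gal luminescence, detergent lysis, 60 min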
Efflux pump mplx – inhibitors of Candida efflux pumps in yeast, primary screen, S. cerevisiae, Nile Red, multiplex. S. cerevisiae Candida pump triplex. inhibition, % at 10 µM. 330,000 compounds, 0.44% hits. AID 485275, 2010;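 active = plate passing quality check with inhibition over a set limit, or well fluorescence over plate mean plus 4 SD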;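 note: Nile Red retained in pooled yeast measured as flow cytometry median fluorescence; 0% = buffer negative control and 100% = Enniatin B positive control; higher means more Nile Red kept so more efflux inhibition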
An asterisk follows results filed as active; ? = inconclusive; . = no result shown. The list is not random: actives were taken first. Their share in the collection is about 2.2%.

SMILES | AI-2 QS modul | PolyA inhibitor | HDAC3 inhib | T cruzi repl | Efflux pump mplx
CC(C)(C)C(=O)Nc1ccccc1N1CCN(C(=O)c2ccc(Cl)cc2)CC1 | 9 | -1 | -5 | 16 | 0
O=C(NC(=S)NCc1ccccc1)c1cccs1 | 10 | -11 | 4 | -15 | 3
O=C(NCc1nnnn1-c1ccc(F)c(F)c1)c1cc2ccccc2o1 | -17 | -4 | 2 | -14 | 0
O=C(Nc1nccs1)c1cc(-c2ccco2)nc2ccccc12 | 36 | 3 | -4 | -11 | 1
O=C(COc1ccccc1[N+](=O)[O-])N/N=C/C=C/c1ccco1 | 17 | -6 | 10 | -7 | 0
O=C(c1cccc(Cl)c1)N1CCN(Cc2ccc3c(c2)OCO3)CC1 | 18 | -10 | -2 | -6 | 0
Cc1cc(Nc2cccc([N+](=O)[O-])c2)c2cccc(C)c2n1 | 3 | -2 | 11 | 43 | 0
CC(C)c1ccc2nc(SCC(=O)NCC3CCCO3)c(C#N)cc2c1 (stereo not drawn) | 28 | 1 | -11 | 9 | 0
O=[N+]([O-])c1ccc(-[n+]2ccc3ccccc3c2)c([N+](=O)[O-])c1 | 14 | 1 | 2 | 71* | 0
Cc1ccc2[nH]c(O)c(N=Nc3nc4ccccc4s3)c2c1 | 8 | -1 | 3 | 61* | 0
Nc1c(C(=O)c2ccccc2)sc(Nc2ccccc2)c1S(=O)(=O)c1ccccc1 | 3 | -33 | 3 | 55* | 0
CCN1CCN(C(=O)c2ccc3c(c2)S(=O)(=O)c2ccccc2C3=O)CC1 | 16 | -11 | 8 | -7 | 0
O=S(=O)(c1ccc(-c2csc(-c3cccnc3)n2)cc1)N1CCCCC1 | 16 | -19 | 1 | 66* | 0
CCCCc1ccc(NC(=O)CC(C)(C)C)cc1 | -76* | -12 | 13 | 10 | 0
CCOC(=O)N1CCN(S(=O)(=O)c2ccc(C(=O)N(CCCN(C)C)c3nc4cc(OC)ccc4s3)cc2)CC1 | 1 | 7 | 5 | 68* | 0
CCCc1nn(C(=O)c2ccccc2)c2c1C(=O)CC(C)(C)C2 | 12 | -10 | 72* | 4 | 0
O=C(C1CCN(S(=O)(=O)c2ccc(-n3cnnn3)cc2)CC1)N1CCCCC1 | 7 | 7 | -8 | -13 | 0
Cc1ccc(C(=O)N/C(=C\c2ccc(-c3ccc(Br)cc3)o2)C(=O)NCCCN(C)C)cc1 | 9 | 0 | 2 | 77* | 0
COc1ccc(OC)c(NC(=O)CN2CCc3ccccc3C2)c1 | 42 | -13 | -5 | 9 | 0
CCOC(=O)c1c(NC(=O)C[n+]2ccc(N(C)C)cc2)sc(C)c1C | 26 | 2 | 0 | 62* | 0
Cc1ccc(Sc2ncccc2C(=O)O)c(C)c1 | -88* | -1 | 6 | -1 | 0
COc1ccc(/C(C)=N/NC(=O)c2cccc(S(=O)(=O)N3CCCC3)c2)c(O)c1 | 46 | 13 | -3 | 61* | 0
CCc1cccc2sc(N3CCN(C(=O)c4ccc([N+](=O)[O-])o4)CC3)nc12 | -9 | -28 | 3 | 64* | 0
Cc1nn(CCCC(=O)NCCCN2CCN(C)CC2)c(=O)c2c1sc1ccccc12 | 8 | -9 | -1 | 25 | 0
C=CCSc1nc2sc3c(c2c(=O)n1-c1ccccc1)CCN(C)C3 | 12 | 24 | 4 | 56* | 0
S=C(NCc1ccccc1)N1CCN(C(=S)NCc2ccccc2)CC1 | . | . | 1 | . | 0
CCOC(=O)c1c(NC(=O)Cn2nc(C(F)F)cc2C(F)F)sc(C)c1C | 16 | -2 | 20 | 32 | 0
COCCCn1c(N)c(-c2nc3ccccc3n2C)c2nc3ccccc3nc21 | 5 | -34 | 5 | 20 | 0

Assay outcomes as filed in PubChem BioAssay.
